Experimental data reported in ChEMBL document CHEMBL4665884, “Structural Insights into the Recognition of Mono- and Diacetylated Histones by the ATAD2B Bromodomain” (J Med Chem, 2020).

How the values were obtained:
[1] = target: T1, ATPase family AAA domain-containing protein 2B (Homo sapiens, UniProt Q9ULI0); assay: Binding affinity to N-terminal GST tagged human ATAD2B (953-1085 residues) expressed in Escherichia coli by ITC analysis
T1 sequence (Q9ULI0 whole entry): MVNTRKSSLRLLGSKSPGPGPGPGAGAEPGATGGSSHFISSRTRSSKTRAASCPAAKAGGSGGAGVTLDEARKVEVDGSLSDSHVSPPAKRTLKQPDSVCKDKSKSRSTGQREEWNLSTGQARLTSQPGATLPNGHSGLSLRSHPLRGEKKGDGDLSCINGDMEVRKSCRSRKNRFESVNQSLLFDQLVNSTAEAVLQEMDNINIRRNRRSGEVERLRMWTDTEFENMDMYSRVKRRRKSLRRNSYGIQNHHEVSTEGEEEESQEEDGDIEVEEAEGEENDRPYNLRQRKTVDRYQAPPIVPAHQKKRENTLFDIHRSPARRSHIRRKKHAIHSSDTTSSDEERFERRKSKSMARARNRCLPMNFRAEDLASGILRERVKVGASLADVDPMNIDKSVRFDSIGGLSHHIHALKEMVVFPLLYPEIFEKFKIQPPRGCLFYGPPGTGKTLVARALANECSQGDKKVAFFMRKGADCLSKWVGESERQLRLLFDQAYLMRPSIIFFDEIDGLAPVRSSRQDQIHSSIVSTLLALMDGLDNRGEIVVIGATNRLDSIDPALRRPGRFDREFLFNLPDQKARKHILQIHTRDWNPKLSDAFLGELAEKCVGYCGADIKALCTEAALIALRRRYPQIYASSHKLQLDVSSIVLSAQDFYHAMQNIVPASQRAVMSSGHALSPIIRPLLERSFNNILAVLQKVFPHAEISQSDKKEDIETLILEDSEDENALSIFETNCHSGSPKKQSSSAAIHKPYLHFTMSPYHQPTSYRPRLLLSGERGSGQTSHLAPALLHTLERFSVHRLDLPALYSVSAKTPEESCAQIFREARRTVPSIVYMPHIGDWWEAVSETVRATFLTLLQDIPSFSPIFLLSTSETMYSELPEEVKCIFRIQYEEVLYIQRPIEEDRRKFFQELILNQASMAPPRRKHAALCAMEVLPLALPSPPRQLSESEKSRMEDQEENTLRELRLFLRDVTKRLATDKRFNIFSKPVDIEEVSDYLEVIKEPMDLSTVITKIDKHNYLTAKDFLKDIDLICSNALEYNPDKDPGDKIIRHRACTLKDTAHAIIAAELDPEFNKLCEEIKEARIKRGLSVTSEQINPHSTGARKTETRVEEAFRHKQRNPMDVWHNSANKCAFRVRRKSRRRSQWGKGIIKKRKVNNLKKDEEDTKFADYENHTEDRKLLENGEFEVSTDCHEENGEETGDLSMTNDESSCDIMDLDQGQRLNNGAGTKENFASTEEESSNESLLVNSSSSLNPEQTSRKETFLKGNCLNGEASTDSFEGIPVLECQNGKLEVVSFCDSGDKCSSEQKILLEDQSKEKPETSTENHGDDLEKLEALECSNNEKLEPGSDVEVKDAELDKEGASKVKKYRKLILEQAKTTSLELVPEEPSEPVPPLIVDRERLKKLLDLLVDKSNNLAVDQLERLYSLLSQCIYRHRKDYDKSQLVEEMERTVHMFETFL
Method in brief: (§1)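 GST tag removed by PreScission cleavage after glutathione-resin capture. Protein and peptides were dialyzed into 20 mM NaH2PO4 pH 7.0, 150 mM NaCl. Peptide dilution heats were subtracted. KD is the mean ± SD of triplicates; non-binders were run in duplicate.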

[2] = target: T1, ATPase family AAA domain-containing protein 2B; assay: Binding affinity to N-terminal GST tagged human ATAD2B short form expressed in Escherichia coli by ITC analysis; method in brief: as §1
[3] = Binding affinity to N-terminal GST tagged human ATAD2B Y995A mutant expressed in Escherichia coli by ITC analysis; method in brief: as §1
[4] = target: T2, ATPase family AAA domain-containing protein 2 (Homo sapiens, UniProt Q6PL18); assay: Binding affinity to N-terminal GST tagged human ATAD2 (1-25 residues) expressed in Escherichia coli by ITC analysis
T2 sequence (Q6PL18 whole entry): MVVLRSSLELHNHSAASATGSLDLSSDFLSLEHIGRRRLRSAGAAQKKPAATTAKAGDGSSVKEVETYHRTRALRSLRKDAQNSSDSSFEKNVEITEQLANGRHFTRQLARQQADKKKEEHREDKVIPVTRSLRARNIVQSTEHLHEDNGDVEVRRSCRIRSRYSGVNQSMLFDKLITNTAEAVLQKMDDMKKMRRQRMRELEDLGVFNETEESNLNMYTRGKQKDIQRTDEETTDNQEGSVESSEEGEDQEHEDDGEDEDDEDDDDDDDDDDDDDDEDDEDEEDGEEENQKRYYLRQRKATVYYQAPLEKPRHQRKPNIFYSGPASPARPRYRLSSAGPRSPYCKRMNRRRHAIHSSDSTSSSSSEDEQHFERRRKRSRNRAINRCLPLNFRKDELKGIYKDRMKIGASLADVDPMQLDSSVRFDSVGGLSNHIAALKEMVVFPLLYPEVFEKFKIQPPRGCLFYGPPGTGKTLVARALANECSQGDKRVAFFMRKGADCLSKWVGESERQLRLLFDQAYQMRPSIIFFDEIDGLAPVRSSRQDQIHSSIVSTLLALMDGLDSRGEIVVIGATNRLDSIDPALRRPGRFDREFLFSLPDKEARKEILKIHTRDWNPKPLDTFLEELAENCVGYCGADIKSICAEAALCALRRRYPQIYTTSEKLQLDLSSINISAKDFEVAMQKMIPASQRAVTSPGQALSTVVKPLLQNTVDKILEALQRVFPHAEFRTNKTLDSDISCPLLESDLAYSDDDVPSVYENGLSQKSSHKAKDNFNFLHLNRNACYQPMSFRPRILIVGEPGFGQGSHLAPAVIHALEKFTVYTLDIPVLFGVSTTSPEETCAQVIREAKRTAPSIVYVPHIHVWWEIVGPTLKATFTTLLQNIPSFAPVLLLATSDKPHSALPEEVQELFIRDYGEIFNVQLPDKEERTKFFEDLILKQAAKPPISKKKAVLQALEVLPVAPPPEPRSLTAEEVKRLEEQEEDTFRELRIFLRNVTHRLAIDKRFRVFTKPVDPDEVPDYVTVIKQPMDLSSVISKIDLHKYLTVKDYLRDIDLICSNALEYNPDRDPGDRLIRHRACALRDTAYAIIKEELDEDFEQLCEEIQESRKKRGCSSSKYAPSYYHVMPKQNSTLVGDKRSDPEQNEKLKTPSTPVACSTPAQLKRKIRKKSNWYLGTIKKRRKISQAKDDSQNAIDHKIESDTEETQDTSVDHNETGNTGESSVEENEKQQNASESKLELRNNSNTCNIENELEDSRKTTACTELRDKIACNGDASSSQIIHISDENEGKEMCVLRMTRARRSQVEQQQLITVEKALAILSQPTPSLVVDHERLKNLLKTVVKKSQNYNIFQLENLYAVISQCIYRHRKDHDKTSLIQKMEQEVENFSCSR

[5] = Binding affinity to N-terminal GST tagged human ATAD2B Y1037A mutant expressed in Escherichia coli by ITC analysis; method in brief: as §1
[6] = Binding affinity to N-terminal GST tagged human ATAD2B N1038A mutant expressed in Escherichia coli by ITC analysis; method in brief: as §1
[7] = target: T2, ATPase family AAA domain-containing protein 2; assay: Binding affinity to N-terminal GST tagged human ATAD2 (1-20 residues) expressed in Escherichia coli by ITC analysis

| Molecule | Kd ([1]; read-out: Kd) | Kd [2] | Kd [1] | Kd [3] | Kd [5] | also measured |
| --- | --- | --- | --- | --- | --- | --- |
| Cc1cncc(-c2ccc(N[C@@H]3CCNC[C@H]3OCC3CCS(=O)(=O)CC3)c3[nH]c(=O)c(C)cc23)c1 | 0.167 µM | Not Active |  |  |  |  |
| CC(=O)NCCCC[C@H](NC(=O)CNC(=O)CN)C(=O)NCC(=O)N[C@@H](CC(C)C)C(=O)NCC(=O)N[C@@H](CCCCNC(C)=O)C(=O)NCC(=O)NCC(=O)N[C@@H](C)C(=O)O |  |  | Not Active |  |  |  |
| C[C@H](N)C(=O)N[C@@H](CCCNC(=N)N)C(=O)N[C@H](C(=O)N[C@@H](CCCCN)C(=O)N[C@@H](CCC(N)=O)C(=O)N[C@H](C(=O)N[C@@H](C)C(=O)N[C@@H](CCCNC(=N)N)C(=O)N[C@@H](CCCCN)C(=O)N[C@@H](CO)C(=O)N[C@H](C(=O)NCC(=O)O)[C@@H](C)O)[C@@H](C)O)[C@@H](C)O |  |  | Not Active |  |  |  |
| CC(=O)NCCCC[C@H](NC(=O)CNC(=O)[C@H](CC(C)C)NC(=O)CNC(=O)[C@H](CCCCN)NC(=O)CNC(=O)CNC(=O)[C@H](CCCCN)NC(=O)CN)C(=O)NCC(=O)NCC(=O)N[C@@H](C)C(=O)N[C@@H](CCCCN)C(=O)N[C@@H](CCCNC(=N)N)C(=O)O | 50.5 µM | Not Active |  | Not Active | Not Active | Kd [4]: 2.5 µM |
| CC(=O)NCCCC[C@H](NC(=O)CN)C(=O)NCC(=O)NCC(=O)N[C@@H](CCCCN)C(=O)NCC(=O)N[C@@H](CC(C)C)C(=O)NCC(=O)N[C@@H](CCCCN)C(=O)NCC(=O)NCC(=O)N[C@@H](C)C(=O)N[C@@H](CCCCN)C(=O)N[C@@H](CCCNC(=N)N)C(=O)O |  |  | Not Active |  |  | Kd [6]: Not Active |
| CC(=O)NCCCC[C@H](NC(=O)CNC(=O)CNC(=O)[C@H](CCCCN)NC(=O)CN)C(=O)NCC(=O)N[C@@H](CC(C)C)C(=O)NCC(=O)N[C@@H](CCCCN)C(=O)NCC(=O)NCC(=O)N[C@@H](C)C(=O)N[C@@H](CCCCN)C(=O)N[C@@H](CCCNC(=N)N)C(=O)O |  |  | Not Active |  |  |  |
| H-SGRGK(Ac)GGK(Ac)GL-OH | 28.1 µM | Not Active |  | Not Active | Not Active | Kd ([6]; read-out: Kd): 623 µM |
| H-SGRGK(Ac)GGKGL-OH | 48 µM | Not Active |  | Not Active | Not Active | Kd [7]: 22 µM |

Further lines, with some results ahead:

| Kd ([1]; read-out: Kd) | Kd [2] | Kd [1] | Molecule | Kd [3] | Kd [5] | also measured |
| --- | --- | --- | --- | --- | --- | --- |
|  |  | Not Active | C[C@H](NC(=O)[C@H](CCCCN)NC(=O)CNC(=O)CNC(=O)[C@@H](NC(=O)[C@H](CO)NC(=O)[C@H](CCCCN)NC(=O)[C@@H](N)CCCNC(=N)N)[C@@H](C)O)C(=O)N1CCC[C@H]1C(=O)N[C@@H](CCCNC(=N)N)C(=O)N[C@@H](CCCCN)C(=O)N[C@@H](CCC(N)=O)C(=O)O |  |  |  |
| 214 µM |  |  | H-LGK(Ac)GGAK(Ac)RHRK-OH |  |  |  |
|  |  | Not Active | H-LGKGGAK(Ac)RHRK-OH |  |  |  |
| 42.5 µM | Not Active |  | H-SGRGK(Ac)QGGKARA-OH | Not Active | Not Active |  |
| 1160 µM |  |  | H-SGRGKGGK(Ac)GL-OH |  |  |  |
